Results on 1 molecule are retold here after ChEMBL document CHEMBL4270576, “Discovery of a benzenesulfonamide-based dual inhibitor of microsomal prostaglandin E2 synthase-1 and 5-lipoxygenase that favorably modulates lipid mediator biosynthesis in inflammation” (Eur J Med Chem, 2018).

The subject of data set [1] is Macrophage cell line. The data set can be described thus: Modulation of 13-HDHA level in human M2 macrophages derived from IL4-polarized human monocyte derived macrophages at 3 uM preincubated for 15 mins followed by Escherichia coli (O6:K2:H1) challenge for 90 mins by LC-MS/MS analysis. The data set is classed as functional. Put shortly:
(§1)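 Monocytes differentiated 6 days with M-CSF (20 ng/ml), then polarized 48 h with IL-4 20 ng/ml (M2). Cells (2 × 10^6) in PBS/1 mM CaCl2 pre-incubated 15 min at 37 °C with 3 µM compound or 0.1% DMSO, then challenged with E. coli O6:K2:H1 (1:50) for 90 min. Lipid mediators extracted by SPE with deuterated internal standards and quantified by UPLC-MS/MS as % of vehicle.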

Data set [2] concerns the target T1, Polyunsaturated fatty acid lipoxygenase ALOX15 (Homo sapiens) (UniProt P16050).
T1 sequence (whole entry): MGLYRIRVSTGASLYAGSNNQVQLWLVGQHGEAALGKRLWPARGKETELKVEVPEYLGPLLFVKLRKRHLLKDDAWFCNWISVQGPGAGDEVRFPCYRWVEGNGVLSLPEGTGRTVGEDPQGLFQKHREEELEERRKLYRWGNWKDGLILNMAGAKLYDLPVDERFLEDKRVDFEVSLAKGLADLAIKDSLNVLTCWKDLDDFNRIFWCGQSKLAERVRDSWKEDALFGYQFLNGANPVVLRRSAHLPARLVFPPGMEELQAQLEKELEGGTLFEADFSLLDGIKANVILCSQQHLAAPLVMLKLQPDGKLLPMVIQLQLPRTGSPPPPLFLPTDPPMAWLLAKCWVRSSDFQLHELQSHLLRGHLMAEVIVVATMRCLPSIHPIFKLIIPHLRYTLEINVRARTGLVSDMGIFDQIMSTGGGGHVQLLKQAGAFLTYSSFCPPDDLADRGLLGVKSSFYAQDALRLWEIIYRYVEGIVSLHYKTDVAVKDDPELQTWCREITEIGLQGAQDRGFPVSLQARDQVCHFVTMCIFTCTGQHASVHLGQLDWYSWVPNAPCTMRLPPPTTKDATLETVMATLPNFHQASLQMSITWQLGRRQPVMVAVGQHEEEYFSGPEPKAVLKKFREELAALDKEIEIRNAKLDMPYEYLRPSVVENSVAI
The data set can be described thus: Modulation of 15-LO-mediated 15-HETE level in human M2 macrophages derived from IL4-polarized human monocyte derived macrophages at 3 uM preincubated for 15 mins followed by Escherichia coli (O6:K2:H1) challenge for 90 mins by LC-MS/MS analysis. Put shortly: as §1

In data set [3] the test system is Macrophage cell line. In words: Modulation of 4-HDHA level in human M2 macrophages derived from IL4-polarized human monocyte derived macrophages at 3 uM preincubated for 15 mins followed by Escherichia coli (O6:K2:H1) challenge for 90 mins by LC-MS/MS analysis. The data set is classed as functional. In short, it runs like this:
as §1

Data set [4] is filed under the species Homo sapiens. In words: Modulation of LO-mediated MaR1 level in human M2 macrophages derived from IL4-polarized human monocyte derived macrophages at 3 uM preincubated for 15 mins followed by Escherichia coli (O6:K2:H1) challenge for 90 mins by LC-MS/MS analysis. In short, it runs like this:
as §1

For a further data set, the target named is T2, Prostaglandin E synthase (Homo sapiens, UniProt O14684).
T2 sequence (O14684 whole entry): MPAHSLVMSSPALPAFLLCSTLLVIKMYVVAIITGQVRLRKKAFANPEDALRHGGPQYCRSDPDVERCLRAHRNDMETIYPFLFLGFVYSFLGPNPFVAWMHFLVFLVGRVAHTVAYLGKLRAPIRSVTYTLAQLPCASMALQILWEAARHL
The data set can be described thus: Inhibition of mPGES-1 isolated from microsomes of interleukin-1 beta-stimulated human A549 cells using PGH2 as substrate preincubated for 15 mins followed by substrate addition measured after 1 min by RP-HPLC analysis. Put shortly: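 Microsomes from A549 cells treated with IL-1β (1 ng/ml, 72 h), diluted in 0.1 M potassium phosphate pH 7.4 with 2.5 mM glutathione. Pre-incubated 15 min with compound or DMSO, then 20 µM PGH2 (final) for 1 min at 4 °C. IC50 from 4-5 concentrations.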

The species named for data set [5] is Homo sapiens. The data set can be described thus: Modulation of LO-mediated RvD5 level in human M2 macrophages derived from IL4-polarized human monocyte derived macrophages at 3 uM preincubated for 15 mins followed by Escherichia coli (O6:K2:H1) challenge for 90 mins by LC-MS/MS analysis. Put shortly:
as §1

For another data set, the system named is Neutrophil. The data set can be described thus: Cytotoxicity against human neutrophils at 10 uM. The data set is classed as cell-based.
For data set [6], the target named is T3, Polyunsaturated fatty acid lipoxygenase ALOX12 (Homo sapiens) (UniProt P18054).
T3 sequence (whole entry): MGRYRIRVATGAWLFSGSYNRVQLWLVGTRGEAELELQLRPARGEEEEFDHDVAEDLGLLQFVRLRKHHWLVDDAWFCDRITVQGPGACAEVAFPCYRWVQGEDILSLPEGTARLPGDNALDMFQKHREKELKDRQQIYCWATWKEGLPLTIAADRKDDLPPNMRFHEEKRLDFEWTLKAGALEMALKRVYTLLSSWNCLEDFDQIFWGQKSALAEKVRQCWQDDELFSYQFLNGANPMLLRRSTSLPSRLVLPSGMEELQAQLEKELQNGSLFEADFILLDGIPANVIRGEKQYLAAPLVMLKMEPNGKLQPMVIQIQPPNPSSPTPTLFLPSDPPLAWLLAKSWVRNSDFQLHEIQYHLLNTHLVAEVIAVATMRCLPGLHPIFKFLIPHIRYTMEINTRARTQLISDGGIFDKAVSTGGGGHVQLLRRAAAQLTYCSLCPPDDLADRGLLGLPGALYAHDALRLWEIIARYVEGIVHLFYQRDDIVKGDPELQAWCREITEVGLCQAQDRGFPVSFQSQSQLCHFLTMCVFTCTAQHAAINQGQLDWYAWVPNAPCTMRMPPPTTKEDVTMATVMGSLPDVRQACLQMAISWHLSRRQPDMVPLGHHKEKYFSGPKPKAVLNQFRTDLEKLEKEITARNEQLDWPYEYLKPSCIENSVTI
The data set can be described thus: Modulation of 12-LO-mediated 14-HDHA level in human M2 macrophages derived from IL4-polarized human monocyte derived macrophages at 3 uM preincubated for 15 mins followed by Escherichia coli (O6:K2:H1) challenge for 90 mins by LC-MS/MS analysis. In short, it runs like this:
as §1

`O=C(O)c1ccc(N(Cc2cccc(OCc3ccccc3)c2)S(=O)(=O)c2ccc(-c3ccccc3)cc2)cc1`: the Activity is 127% in the data set on Macrophage cell line [1]; 135% in data set [2]; 86% in the data set on Macrophage cell line [3]; 141% in the data set filed under Homo sapiens [4]; 134% in the data set listed under Homo sapiens [5]; “Non-Toxic” with Neutrophil. The molecule also showed an Activity in data set [6] of 125%. The molecule also registered an IC50 at Prostaglandin E synthase of 700 nM.
